Test system: MS2 coat protein
Assay: apparent Kd, MS2 coat protein; higher = weaker binding; RNA-MaP array; FMN 200 µM where present
In short: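 Designs were transcribed by stalled E. coli RNA polymerase on Illumina sequencing-chip clusters. They were titrated with SNAP-549-labelled MS2 coat protein from 0.7 or 1.5 nM, doubling to 3 µM, in 100 mM Tris-HCl pH 7.5, 80 mM KCl, 4 mM MgCl2, BSA, DTT, yeast tRNA and Tween-20, without and then with constant ligand. The apparent Kd is the median of filtered per-cluster fits after normalisation of green signal to red-channel RNA signal and control-cluster median Fmax.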

[1] = designed as: OFF switch for flavin mononucleotide, no ligand
[2] = ligand present: flavin mononucleotide, designed as: OFF switch for flavin mononucleotide
[3] = designed as: ON switch for flavin mononucleotide, no ligand
[4] = ligand present: flavin mononucleotide, designed as: ON switch for flavin mononucleotide

| Sequence | apparent Kd [1] | apparent Kd [2] | apparent Kd [3] | apparent Kd [4] |
| --- | --- | --- | --- | --- |
| GCUGUAAGAGGAUAUACAUGGUAUUGACUGGCACCGGUUAGACAUGAGGAUCACCCAUGUAGAAGGCUUGUAUG | 86.3 nM | 248 nM |  |  |
| GGGUACCUCGGAGGAUAUCAUGUAAAUACAUGAGGAUCACCCAUGUCGAUGGAGACAUCGGAGAUUGAGAAGGCCGAUGUACCG |  |  | 168 nM | 9.32 nM |
| UCCGUGGCAUCUCGCGCAUGUCUACAUGAGGAUCACCCAUGUCAGGAUAUACGGAUUGUCGUUCUGUAGAAGGGACAAGGGCUG | 131 nM | 108 nM |  |  |
| CGCUACGUUUCGUAGCAGUGUCAUCGAGAAGGCCCUGACAUGAGGAUCACCCAUGUUGUUACAUGGGAGGAUAUCGAUGAUACA |  |  | 12.8 nM | 4.99 nM |
| UUUUGAAAGUGAGGAUAUGACAUGAGGAUCACCCAUGUAAAGGGAGUUGAAUAUAUAGAAAGAUAUCAGAAGGCACAAAUGUUU | 178 nM | 497 nM |  |  |
| CGAUGUUAUGUCAGGAUAUGCAUUGCGAAAGCGAUGCAGAAGGGACAUGAGGAUCACCCAUGUCCUAACCAUCG | 12.3 nM | 18.8 nM |  |  |
| AUCAGCUCGCCAGGAUAUACGUCACUGCGUCAGCAGUGUGGUAAGAUCACAUGAGGAUCACCCAUGUAGAAGGGACGAGCUGAU | 10.3 nM | 69.2 nM |  |  |
| ACUGUCGCGUGAGGAUAUGGUCUGCAGUGCUGACCAGAAGGCAUGUCGAUAGACAUGAGGAUCACCCAUGUGGUUAGGGCGGCU |  |  | 619 nM | 298 nM |
| UGCAUGCUAGGAUAUACGAAACAUUAGGGUUCUUUGUGUGAACAUGAGGAUCACCCAUGUAGAAGGAGCGUGCU | 151 nM | 38.5 nM |  |  |
| AAGACAUGAGGAUCACCCAUGUAAAGACCGGUCGAUCAAGGUGAGGAUAUACAAUAAUUGAUAGGGUAGAAGGCACUGGGUUGA |  |  | 286 nM | 148 nM |
| CGUACGUCAGGAUAUCUGAUGUCUAACUUCGGUUAGACAUCAGAGAAGGGACAUGAGGAUCACCCAUGUACGAG | 88.3 nM | 105 nM |  |  |
| GCUGUCGCAUGAGGAUAUGGUCUGCUUUGCAGACCAGAAGGCAUGUCAAUAGACAUGAGGAUCACCCAUGUAGUUAAGACAGCA |  |  | 766 nM | 46.6 nM |
| GGGCGACAUGAGGAUCACCCAUGUAACCAAAACGAAGGAUAUGGGCCUGAACGUCCAGGACUAGAAGGUCGGAAAC |  |  | 22 nM | 18 nM |
| GGGUGAUCCUUAGGAUAUCCCGCGCCAAAGUGCGUUUAUACUACAUGAGGAUCACCCAUGUAACGGGAGAAGGGAGGAAGCCCG |  |  | 11 nM | 4.31 nM |
| GAGUGGAAGGCCGCUACAUGAGGAUCACCCAUGUGCUAAGCACAGGAUAUCGCGCUAGCCCGGCGCGAGAAGGGUGACGGCCUG |  |  | 674 nM | 339 nM |
| GGGUAGAUCCGAGGAUAUACAAUCCGGAAACGGUACAUGAGGAUCACCCAUGUAGAAGGCGGAUCUACAGGUACUAAAGUAGGG | 16 nM | 14.2 nM |  |  |
| GCCAACGCAUGAGGAUAUGCUCCCGUUUCGGGAGCAGAAGGCAUGUCAUAAGACAUGAGGAUCACCCAUGUAGUUAACAUGGCA |  |  | 572 nM | 31.2 nM |
| UUACUAUUACAGAAGGUUAAAUAAUAUAUAAAUGAAGGAUAUGUGACAUGAGGAUCACCCAUGUUUCACCCACAUGAGGAUCAC | 12.1 nM | 13.3 nM |  |  |
| UAGAAGUCAGGAUAUCCAUGGCGGCACUUGCGUGGUGGCGUGGAGAAGGGACAUGAGGAUCACCCAUGUAAAGC | 48.7 nM | 37 nM |  |  |
| GCAAGGCAUGUAGGAUAUCGAGCUCAAAGAGCUCGAGAAGGACAUGAGGAUCACCCAUGUGCUCACAGACAGUGAGCGCCUUGC | 18.4 nM | 44.4 nM |  |  |
| GGCGGGCGGGAGGAUAUUCGGGCUGUUUGGCUUGGAGAAGGCUCGACAUGAGGAUCACCCAUGUUUGGGUCGUC | 18 nM | 37.8 nM |  |  |

From the EternaBench riboswitch data
